Measurements reported in the EternaBench riboswitch data.

System: MS2 coat protein
Assay: apparent Kd, MS2 coat protein; higher = weaker binding; RNA-MaP array; FMN 200 µM where present
Procedure, shortened: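 Stalled E. coli RNA polymerase transcribed the designs on Illumina sequencing-chip clusters. SNAP-549-labelled MS2 coat protein was titrated from 0.7 or 1.5 nM, doubling to 3 µM, without and then with constant ligand, in 100 mM Tris-HCl pH 7.5, 80 mM KCl, 4 mM MgCl2, BSA, DTT, yeast tRNA and Tween-20. Per-cluster binding curves were fitted to green signal normalised to red-channel RNA signal and control-cluster median Fmax. The apparent Kd is the median of the filtered fits.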

[1] = designed as: ON switch for flavin mononucleotide, no ligand
[2] = ligand present: flavin mononucleotide, designed as: ON switch for flavin mononucleotide
[3] = designed as: OFF switch for flavin mononucleotide, no ligand
[4] = ligand present: flavin mononucleotide, designed as: OFF switch for flavin mononucleotide

Sequence | apparent Kd [1] [nM] | apparent Kd [2] [nM] | apparent Kd [3] [nM] | apparent Kd [4] [nM]
AUAUCCUAGAUAGGAUAUACUGAGGUUGAAUGGGUAGAAGGAUCGUUAGGGAAGACUACAUGAGGAUCACCCAUGUUGUGUAUU | 218 | 182 | – | –
GGUACCAACACAGGAUAUGCUUUCCUUUGGGAAGCAGAAGGGUGAAACAUGAGGAUCACCCAUGUGGUGCCAGGGCGUGAGCCC | 1360 | 79.5 | – | –
AUACAUGAGGAUCACCCAUGUCGCAGGUUAAGGCCCAAACCGAGAAGGGAUUCGGUCAAGCCUAAUCAGGAUAUCGGUGGAGCC | 93.4 | 62.1 | – | –
GUAUCGUGAGGAUAUCAUGAUUGACUUAAUUUAUGUCAGCGUGAGAAGGCACAUGAGGAUCACCCAUGUGAUUA | – | – | 22.8 | 54.8
CCCAAACUUGGGCUUGGUGGUGCAUAGGAUAUCCUUGGACAUGAGGAUCACCCAUGUACAACUGUGGAGAAGGGUGCAGGACCU | 227 | 39.6 | – | –
UAGGUACAUGAGGAUCACCCAUGUGAGGAUAUAGUUGAAGAUUGCGAGAGGGAGAGGACUAGAAGGCACAGUGG | – | – | 50.5 | 69
UUAAUUCGAAACAUGAGGAUCACCCAUGUGUUGUGGUUAAUAUAGGAUAUGAGGAUACUUUUUUGUCAGAAGGAUGAUGGUACU | 11.8 | 10.8 | – | –
CGAGUACAUGAGGAUCACCCAUGUUAUGAAUUGUCAGGAUAUGGAUAUUGUUGACAUGCGCCAGAAGGGACUUCUG | 27.5 | 20.2 | – | –
GGAAAUCAUGUAGGAUAUGCAUGGCGAAGCUACGCAGAAGGACAUGAGGAUCACCCAUGUGCUAGCUACCGGAUACGGUGGCAA | – | – | 78.8 | 288
GCAUGCGUUCGAGGAUAUCGGUGAGAAACGGAACGAGAAGGCGAUAGAAUGUCUCAUCUUAUGAACAUGAGGAUCACCCAUGUA | 32.7 | 31.6 | – | –
AGACUGAAGCAAGGAUAUUGUAAGGUUAAUGUACAAGAAGGUGCUGUUUAUGUCUCUUAACAUGAGGAUCACCCAUGUUUUGAA | 19.1 | 19.2 | – | –
GACUUGUCAGGAUAUCUUACAUUUGCAUCGUAGUUACCAUUGGAGAAGGGACAUGAGGAUCACCCAUGUUUGGU | – | – | 35.2 | 34.9
UUAUAAAGUGUGAGGAUAUGCUGGUCCUUAGAUCAGCAGAAGGCACAUGAGGAUCACCCAUGUAAUAUAUUUUU | – | – | 38.4 | 185
AUCUCGUCAGGAUAUUGGAUUUGGAUUGAAAGGUUUAGGUUUAAGAAGGGACAUGAGGAUCACCCAUGUCUGGU | – | – | 21.8 | 21.5
GUAGCAUGCCAAGGAUAUUCAUAUAGUAGGCAAACAUGAGGAUCACCCAUGUAAUGAGAGCAGUGGGAGAAGGUGGGAUGCUAC | 51.5 | 31.9 | – | –
GGCUACGUUUCGUAGCAGUGUCAUCGAGAAGGCCCUGACAUGAGGAUCACCCAUGUUGUUACAUGGGAGGAUAUCGAUGAUACC | 12.1 | 5.27 | – | –
UGCAGACGAGGAUAUAGAUUUAAGUACAUGAGGAUCACCCAUGUGCAUAUGUAUUUAGAUUUAGAAGGCGUCUGCA | – | – | 482 | 469
UUAUCUCAUGAGAAGGACAUGAGGAUCACCCAUGUAGGAUAUCAUGGGUCAGUGGAAUUGAAUCUUCGGAUUCAAUAACUCUAC | 72.5 | 11.9 | – | –
UUUAUAAAUUAGAAGGCGAGAUAAAUUACAAUAGACAUGAGGAUCACCCAUGUGUACCCAUGUUUUGAGGAUAUAGUCAUAUAU | 1140 | 624 | – | –
ACACACCCAUGAGGUCCCUCCACAUGAGGAUCACCCAUGUGCAGAAGGUACGGCACGGUGUGCGGUAAGGAUAUGUACAAGUAA | – | – | 6.08 | 7.71
AGAUGACAAAGUCAUCUCGCUUUGACAUGAGGAUCACCCAUGUAGGAUAUAUUACUCAAAGAGUAAUAGAAGGACAUGUGUCUU | – | – | 37.2 | 104
CCCUAAUAUCGAGGAUAUGUCUAGACACAUGAGGAUCACCCAUGUAUGUGUAUAGAAGGCGAUAUUAACAGCAUGUUACAUGGG | 315 | 101 | – | –
GGAUUACGAGGAUAUCGAUUUUAGUACAUGAGGAUCACCCAUGUUGUCCAGGUCUCGUUUCGAGAAGGCGUGAUUC | – | – | 65.1 | 48.7
UUGGCAUCGUAGAAGGGUGACAUGAGGAUCACCCAUGUGAUGAUAUUUCUCGAGAUAUGUUGUCCAUAGGAUAUACGAGCGAAC | 80.9 | 18.4 | – | –
AGGUCAACCACAGGAUAUGGCUAGCAUAGCUAGCCAGAAGGGUGGUCGUAACUAUGUAAAUACAUGAGGAUCACCCAUGUAUCC | 134 | 25.4 | – | –
CAUUUACAUGAGGAUCACCCAUGUGAGGAUAUGGAAUGGUUCAUUGUCUGACCUCCUUCUAGAAGGCACAUCUC | – | – | 29.6 | 30.5
AUAUCAUACCAAGGAUAUUUAGGAUUUGUGUAGACAUGAGGAUCACCCAUGUGGCGUUAGUCACGGGAGAAGGUGGUAUGAUAU | 622 | 105 | – | –
GUCUGAUUGUAGAAGGUACUUAAUACUCAUGUAACAUGAGGAUCACCCAUGUAUCAACAAUAUUGUAAGGAUAUACAAAUCUCA | – | 222 | – | –

Sequence | apparent Kd [1] [nM] | apparent Kd [2] [nM] | apparent Kd [3] [nM] | apparent Kd [4] [nM]
UGUUGUAUUACAGGAUAUCUAGUAGUUUUAUUUAGAGAAGGGUAUUCACAUGAGGAUCACCCAUGUAUAUACGAGGAAGUUGUG | 38.9 | 40 | – | –
GCAGCGCAUGUAGGAUAUCGGUCAGUUUCUGAUCGAGAAGGACAUGAGGAUCACCCAUGUAAAUUACCGACUUUGUCGGGCUGC | – | – | 10.2 | 39.2
AUGGUACAUGAGGAUCACCCAUGUCAGGAUAUCGGCUGUGACGUGAAAAGAGUGUUGGCGAGAAGGGACUGCAA | – | – | 39.7 | 45.6
GAGGACUGUAAAUAAGUAGAAAUACAUGAGGAUCACCCAUGUAAGGAUAUCGUCAGGAAUACUGACGAGAAGGUACAUCAGUCC | – | – | 14.5 | 18.1
AGUCAGAGCAGAGGAUAUAUACAUGAGGAUCACCCAUGUGACUGACUAUGCUAGAAAUAGCAUGUAUAGAAGGCUGCUCUGACA | – | – | 85 | 223
CUACAUGAGGAUCACCCAUGUGCACACCGGAUCGGCGUGCGCAGAAGGGCCAUGGAGAAAGCCAGGCAGGAUAUGCAAAGGGCU | 396 | 189 | – | –
GGAUUUACUGAGGAUAUUGCAUCACCCGACUGAUAAGAAGGCAGAACAUGAGGAUCACCCAUGUGGGUCGUCAA | – | – | 21.9 | 28.2
AAGAAAUGGGAGUGAUUUGGUUCCGAGGAUAUAGGCAUCGGUACAUGAGGAUCACCCAUGUUCGACUAGAAGGCGGACGGGUCC | 169 | 20.4 | – | –
AGGUAGUCAGGAUAUUAGUGGUAGAGGGAUAACUUUAUUGUUGAGAAGGGACAUGAGGAUCACCCAUGUUUUGU | – | – | 26.3 | 32.5
UUACAGUACAGGUAGGAUAUGUAGGGUGGUACAUGAGGAUCACCCAUGUAUCCACCCUUCGAACGGCAGAAGGGCCCGUCACUGC | 22 | 15.4 | – | –
GAAUAACAUGAGGAUCACCCAUGUGAUUCGCAUGUAGGAUAUGGGCACGCGCCCGCGUGUCCAGAAGGACAGGCUA | 154 | 130 | – | –
UUAGAAAUGUUAGGAUAUUAAUAUUUUUUUAGUAUGAUCUACAUGAGGAUCACCCAUGUUAAUAUUAAGAAGGAACAUUUUAUU | – | – | 88.5 | 64
GAACGGUGAGCAGGAUAUCCACAUUGUCUCCUACAUGAGGAUCACCCAUGUGGAGAAGGGUUUAUAAGUUCGUGUAUACUCAAC | – | – | 6.35 | 6.9
AAUAACAGAGGAUAUACUGUUUUAUGUGUUUGUUAUUUUGAACAUGAGGAUCACCCAUGUAGAAGGCUGAUUGA | – | – | 50 | 44.9
UCUGCCGCCGUGAGGAUAUGCCCAAACAAACGCGGGCAGAAGGCACAUGAGGAUCACCCAUGUCCCGCGGUUUU | – | – | 19.6 | 36.3
UGCAGACGAGGAUAUGAUCAAUAAUACAUGAGGAUCACCCAUGUAAUACUGAUCCAUGGAUCAGAAGGCGUCUGCU | – | – | 16.2 | 24.6
AGCUGUGGCCGAGGAUAUCUAAACUCAAUAACCGAAAUAUAAUCGGACAUGAGGAUCACCCAUGUAGAGAAGGCGGUCUCAGCA | – | – | 34.1 | 71.8
UCCACUGCUGAGAAGGGAUCCGUGUGGUUCGAAUCAGGAUAUCGAUACAGUGCAGCAUGAGGACAUGAGGAUCACCCAUGUAUC | 13.2 | 11.3 | – | –
AUCAGCUCGUCAGGAUAUACGUGACUGCGUCAGCAGUGUGGUAAGAUCACAUGAGGAUCACCCAUGUAGAAGGGACGAGCUGAU | – | – | 53.2 | 580
GGAUAGGACAGAGGAUAUGCGUGCUAGAGAUACUAGCAAAAUUUCCUCACAUGAGGAUCACCCAUGUAGAAGGCUGUCCUAUCG | – | – | 7.75 | 66.2
GCGCAAACGCCAAAAGGCGAAAUUACAUGAGGAUCACCCAUGUAGGAUAUCGAUUGCUUUGCAGUCGAGAAGGACAUGAUGCGC | – | – | 19.2 | 23.9
UUUAGUAUCUAGGAUAUCUAGUACAUAGUAUCUAGAGAAGGAGAUACAUGAGGAUCACCCAUGUUCUGUGAUCU | – | – | 210 | 36.4
AUGGACGUCGUAGGAUAUGUAGGAUUCUCGUACAUGAGGAUCACCCAUGUUGACGUCGAGGUCGGACAGAAGGGCGGUGUCUAU | 20.9 | 8.65 | – | –
CUUGGGUGGCUGGAGGAUAUUCGAGUGGUAACAUGAGGAUCACCCAUGUGUCGCGCGGUACACGAGGAGAAGGCUGGCGGCCGGC | 146 | 54.6 | – | –
UUGAAUUGAAACAUGAGGAUCACCCAUGUGUCAUAGUUGACAUAGGAUAUGCUUAUACUUUUAAAGCAGAAGGAUGACGAUACU | 19.8 | 7.46 | – | –
UAGAUGGGAGGAUAUGCGUAGAUACGGAUUCGUGUGGUGCUACAUGAGGAUCACCCAUGUAGAAGGCCCGUCUU | – | – | 12.8 | 18.6
GGUGCCAUGUAGAAGGCAGAUCUGAUUCAGAUCUGAGGAUAUACAUGAGGAUCACCCAUGUAAAGGCACCGCCCGAGAGUGCAA | – | – | 7.46 | 17.6
